In brackets after ≈: the same amount, converted by molar mass. Activity calls are given as the source filed them. No cut-off for these calls is given here.
Assays:
[1] = Inhibition of Escherichia coli NAD-dependent DNA ligase
Escherichia coli [2] = assay: Antibacterial activity against tolC/rfaC-deficient Escherichia coli harboring ligA251 mutant; assay type: functional
Method in brief: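 MIC read-out. The E. coli strain carries only the ligA251 allele (L15F exchange), which gives more than 20-fold reduced ligation activity and sensitizes it to LigA inhibitors.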

Escherichia coli [3] = assay: Antibacterial activity against tolC/rfaC-deficient Escherichia coli harboring ligA251 mutant and pECLigA; assay type: functional
Method in brief: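 MIC read-out. The strain is the isogenic ligA251 E. coli strain, over-producing wild-type LigA from plasmid pECLigA, which gives high ligation activity.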

Escherichia coli [4] = assay: Antibacterial activity against tolC/rfaC-deficient Escherichia coli; assay type: functional
DNA ligase = DNA ligase (Staphylococcus aureus, UniProt Q9AIU7); assay: Inhibition of Staphylococcus aureus NAD-dependent DNA ligase
DNA ligase, sequence (Q9AIU7 whole entry): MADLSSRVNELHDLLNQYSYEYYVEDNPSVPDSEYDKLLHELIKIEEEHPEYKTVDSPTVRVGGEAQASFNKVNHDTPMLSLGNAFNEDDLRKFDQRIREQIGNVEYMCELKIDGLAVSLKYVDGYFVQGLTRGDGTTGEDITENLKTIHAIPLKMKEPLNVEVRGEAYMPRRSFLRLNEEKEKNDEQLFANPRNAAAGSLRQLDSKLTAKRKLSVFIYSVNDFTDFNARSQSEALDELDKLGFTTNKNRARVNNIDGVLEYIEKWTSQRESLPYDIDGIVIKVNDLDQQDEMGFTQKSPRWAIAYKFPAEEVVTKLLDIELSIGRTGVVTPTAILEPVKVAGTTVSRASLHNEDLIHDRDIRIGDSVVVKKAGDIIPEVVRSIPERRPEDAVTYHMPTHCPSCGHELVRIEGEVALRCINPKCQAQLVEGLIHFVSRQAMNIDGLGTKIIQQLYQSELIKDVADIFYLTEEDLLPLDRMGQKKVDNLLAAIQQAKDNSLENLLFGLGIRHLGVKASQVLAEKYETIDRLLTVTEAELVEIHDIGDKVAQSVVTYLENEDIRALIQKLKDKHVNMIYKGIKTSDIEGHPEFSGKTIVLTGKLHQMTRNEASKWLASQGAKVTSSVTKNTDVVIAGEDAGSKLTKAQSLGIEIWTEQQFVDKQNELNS

[5] = Inhibition of Streptococcus pneumoniae NAD-dependent DNA ligase assessed as equilibrium dissociation constant
Staphylococcus aureus [6] = assay: Antibacterial activity against wild type Staphylococcus aureus ATCC 29213 by CLSI dilution method; assay type: functional
[7] = Terminal half life in mouse at 10 mg/kg, sc; assay type: ADME, organism-based; design: dose 10 mg/kg, route subcutaneous; settings: in vivo, read-out: beta t1/2 (converted)
[8] = Fraction unbound in mouse plasma at 10 mg/kg, sc; assay type: ADME, organism-based; design: dose 10 mg/kg, route subcutaneous
[9] = AUC (0 to 24 hrs) in rat at 1 mg/kg, po; assay type: ADME, organism-based; design: time < 24 hr, dose 1 mg/kg, route oral; settings: plasma
[10] = Total plasma clearance in rat at 0.1 mg/kg, iv and 1 mg/kg, po; assay type: ADME, organism-based
Method in brief: (§1)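 Rat intravenous PK: 0.1 mg/kg dose in 5% DMSO/28.5% HPBCD in water. Total plasma clearance is in mL/min/kg. Volume of distribution at steady state is in L/kg.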

Cytochrome P450 3A4 = Cytochrome P450 3A4 (Homo sapiens, UniProt P08684); assay: Inhibition of human CYP3A4; assay type: ADME
Cytochrome P450 3A4, sequence (P08684 whole entry): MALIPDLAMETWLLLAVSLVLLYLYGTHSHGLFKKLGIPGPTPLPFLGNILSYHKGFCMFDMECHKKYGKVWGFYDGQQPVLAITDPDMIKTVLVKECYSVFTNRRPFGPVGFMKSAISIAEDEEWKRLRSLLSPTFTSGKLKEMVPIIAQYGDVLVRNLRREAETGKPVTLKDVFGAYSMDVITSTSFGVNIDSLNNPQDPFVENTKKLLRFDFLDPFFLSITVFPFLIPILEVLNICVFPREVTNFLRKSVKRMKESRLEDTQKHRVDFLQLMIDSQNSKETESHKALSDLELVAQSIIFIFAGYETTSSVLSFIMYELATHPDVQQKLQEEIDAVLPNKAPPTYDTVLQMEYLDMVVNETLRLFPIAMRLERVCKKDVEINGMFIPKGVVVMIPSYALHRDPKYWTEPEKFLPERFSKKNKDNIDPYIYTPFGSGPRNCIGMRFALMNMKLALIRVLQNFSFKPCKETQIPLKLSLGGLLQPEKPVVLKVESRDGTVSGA

Staphylococcus aureus [11] = assay: Antibacterial activity against Staphylococcus aureus ATCC 25923 by CLSI dilution method; assay type: functional
Klebsiella pneumoniae = assay: Antibacterial activity against Klebsiella pneumoniae T6474 by CLSI dilution method; assay type: functional
Enterococcus faecalis = assay: Antibacterial activity against Enterococcus faecalis ATCC 29212 by CLSI dilution method; assay type: functional
[12] = Volume of distribution at steady state in rat at 0.1 mg/kg, iv and 1 mg/kg, po; assay type: ADME, organism-based; settings: in vivo, read-out: Vdss; method in brief: as §1
Staphylococcus aureus [13] = assay: Bacteriostatic activity against […]-sensitive Staphylococcus aureus DM 11823 in mouse neutropenic thigh infection model at 100 mg/kg, sc administered 2 hrs post infection measured after 24 hrs; assay type: functional, organism-based; design: dose 100 mg/kg
Method in brief: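 Neutropenic murine thigh infection with a quinolone-sensitive laboratory descendant of S. aureus DSM 11823. Inoculum 2×10^3 cfu given i.m. Compound given once at 100 mg/kg s.c., 2 h post-infection, in 5% DMSO/15% Solutol HS15 in water. Bacterial burden assessed 24 h after infection.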

[14] = molecular target: DNA ligase 1 (Homo sapiens) (UniProt P18858); assay: Inhibition of human DNA Ligase 1
DNA ligase 1 (Homo sapiens), sequence (P18858 whole entry): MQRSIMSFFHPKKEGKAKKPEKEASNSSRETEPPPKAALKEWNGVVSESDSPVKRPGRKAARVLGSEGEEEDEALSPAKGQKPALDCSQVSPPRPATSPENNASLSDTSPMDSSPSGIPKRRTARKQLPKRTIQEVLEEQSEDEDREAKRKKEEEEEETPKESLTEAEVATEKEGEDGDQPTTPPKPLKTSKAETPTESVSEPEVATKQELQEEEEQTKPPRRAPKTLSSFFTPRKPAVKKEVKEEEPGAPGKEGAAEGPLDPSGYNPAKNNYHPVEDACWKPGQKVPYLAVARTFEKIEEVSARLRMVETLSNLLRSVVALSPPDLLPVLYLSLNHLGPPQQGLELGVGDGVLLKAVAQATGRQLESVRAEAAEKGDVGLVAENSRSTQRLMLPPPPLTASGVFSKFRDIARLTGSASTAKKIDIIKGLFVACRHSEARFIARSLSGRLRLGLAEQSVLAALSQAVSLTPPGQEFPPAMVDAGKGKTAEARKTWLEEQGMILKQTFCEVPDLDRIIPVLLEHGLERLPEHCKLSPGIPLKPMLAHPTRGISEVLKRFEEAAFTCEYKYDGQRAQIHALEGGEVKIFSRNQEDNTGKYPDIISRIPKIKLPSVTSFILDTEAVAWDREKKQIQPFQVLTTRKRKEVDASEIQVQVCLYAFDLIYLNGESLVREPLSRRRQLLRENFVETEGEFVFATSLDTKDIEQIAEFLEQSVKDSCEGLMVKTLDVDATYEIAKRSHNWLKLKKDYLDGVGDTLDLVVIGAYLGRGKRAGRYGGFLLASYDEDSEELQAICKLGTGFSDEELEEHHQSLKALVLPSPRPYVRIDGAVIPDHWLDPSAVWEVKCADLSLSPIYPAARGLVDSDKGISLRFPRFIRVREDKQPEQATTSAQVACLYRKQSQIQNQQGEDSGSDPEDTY

[15] = Selectivity ratio of IC50 for Streptococcus pneumoniae NAD-dependent DNA ligase to IC50 for Staphylococcus aureus NAD-dependent DNA ligase
Moraxella catarrhalis = assay: Antibacterial activity against Moraxella catarrhalis A894 by CLSI dilution method; assay type: functional
[16] = Cmax in mouse at 10 mg/kg, sc; assay type: ADME, organism-based; design: dose 10 mg/kg, route subcutaneous; settings: in vivo
[17] = Oral bioavailability in rat at 1 mg/kg; assay type: ADME, organism-based; settings: in vivo
Streptococcus pneumoniae [18] = assay: Antibacterial activity against wild type Streptococcus pneumoniae A-216 by CLSI dilution method; assay type: functional
Rattus norvegicus [19] = assay: fAUC (0 to 24 hrs) in rat at 1 mg/kg, po; assay type: ADME, organism-based; design: dose 1 mg/kg, route oral; settings: in vivo
[20] = Terminal half life in rat at 0.1 mg/kg, iv and 1 mg/kg, po; assay type: ADME, organism-based; settings: in vivo, read-out: beta t1/2 (converted)
[21] = molecular target: T1, Dihydrofolate reductase (Homo sapiens) (UniProt P00374); assay: Inhibition of human DHFR
T1 sequence (whole entry): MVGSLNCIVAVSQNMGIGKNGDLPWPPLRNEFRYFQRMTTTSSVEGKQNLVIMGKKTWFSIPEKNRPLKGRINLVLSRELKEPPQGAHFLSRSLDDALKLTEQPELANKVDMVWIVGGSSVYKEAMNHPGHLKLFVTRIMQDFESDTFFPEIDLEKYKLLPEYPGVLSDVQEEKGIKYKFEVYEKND

Acinetobacter baumannii = assay: Antibacterial activity against Acinetobacter baumannii T6474 by CLSI dilution method; assay type: functional
[22] = AUC (0 to 24 hrs) in mouse at 10 mg/kg, sc; assay type: ADME, organism-based; design: time < 24 hr, dose 10 mg/kg, route subcutaneous; settings: plasma
[23] = AUC (0 to infinity) in rat at 0.1 mg/kg, iv; assay type: ADME, organism-based; design: time infinity, dose 0.1 mg/kg, route intravenous; settings: plasma; method in brief: as §1
Cytochrome P450 2D6 = Cytochrome P450 2D6 (Homo sapiens, UniProt P10635); assay: Inhibition of human CYP2D6; assay type: ADME
Cytochrome P450 2D6, sequence (P10635 whole entry): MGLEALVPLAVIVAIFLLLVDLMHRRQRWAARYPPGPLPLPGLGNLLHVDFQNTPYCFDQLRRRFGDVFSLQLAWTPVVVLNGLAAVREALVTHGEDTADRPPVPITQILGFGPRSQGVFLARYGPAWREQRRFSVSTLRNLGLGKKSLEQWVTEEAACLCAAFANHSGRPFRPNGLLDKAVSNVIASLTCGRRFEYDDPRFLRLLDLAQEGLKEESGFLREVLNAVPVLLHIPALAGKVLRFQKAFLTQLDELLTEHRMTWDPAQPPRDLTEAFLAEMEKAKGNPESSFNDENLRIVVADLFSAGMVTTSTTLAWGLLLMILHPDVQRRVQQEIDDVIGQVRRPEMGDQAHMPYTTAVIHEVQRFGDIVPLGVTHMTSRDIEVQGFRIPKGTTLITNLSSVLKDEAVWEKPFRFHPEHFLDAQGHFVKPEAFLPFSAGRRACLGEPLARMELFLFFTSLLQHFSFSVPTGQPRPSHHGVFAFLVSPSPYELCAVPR

Staphylococcus aureus [24] = assay: Antibacterial activity against […]-sensitive Staphylococcus aureus DM 11823; assay type: functional
[25] = Intrinsic clearance in rat hepatocytes measured per 10^6 cells; assay type: ADME, cell-based, Hepatocyte; settings: read-out: CLH
Staphylococcus aureus [26] = assay: Antibacterial activity against Staphylococcus aureus A798 by CLSI dilution method; assay type: functional
[27] = Intrinsic clearance in rat liver microsomes; assay type: ADME, Microsome; settings: read-out: CLH
Escherichia coli [28] = assay: Antibacterial activity against Escherichia coli ATCC 25922 by CLSI dilution method; assay type: functional
Saccharomyces cerevisiae = assay: Antifungal activity against Saccharomyces cerevisiae A136 expressing ATP-dependent DNA ligase by CLSI dilution method; assay type: functional
[29] = Cmax in rat at 1 mg/kg, po; assay type: ADME, organism-based; design: dose 1 mg/kg, route oral; settings: in vivo
[30] = Fraction unbound in rat plasma at 0.1 mg/kg, iv and 1 mg/kg, po; assay type: ADME, organism-based
Haemophilus influenzae = assay: Antibacterial activity against wild type Haemophilus influenzae A921 by CLSI dilution method; assay type: functional
Cytochrome P450 2C9 = Cytochrome P450 2C9 (Homo sapiens, UniProt P11712); assay: Inhibition of human CYP2C9; assay type: ADME
Cytochrome P450 2C9, sequence (P11712 whole entry): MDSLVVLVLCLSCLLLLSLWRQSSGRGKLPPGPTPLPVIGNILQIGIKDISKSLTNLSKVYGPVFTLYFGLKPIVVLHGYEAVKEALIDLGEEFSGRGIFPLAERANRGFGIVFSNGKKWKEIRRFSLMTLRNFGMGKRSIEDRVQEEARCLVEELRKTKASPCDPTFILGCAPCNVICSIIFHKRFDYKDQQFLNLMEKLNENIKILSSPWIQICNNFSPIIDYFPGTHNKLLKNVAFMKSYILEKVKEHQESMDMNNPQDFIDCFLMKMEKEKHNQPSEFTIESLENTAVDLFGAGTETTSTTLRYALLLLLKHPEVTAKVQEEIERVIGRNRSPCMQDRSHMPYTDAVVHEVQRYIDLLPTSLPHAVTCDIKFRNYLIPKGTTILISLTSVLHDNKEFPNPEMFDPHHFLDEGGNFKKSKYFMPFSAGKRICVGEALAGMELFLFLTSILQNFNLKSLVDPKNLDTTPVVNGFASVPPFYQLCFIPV

Clostridioides difficile = assay: Antibacterial activity against Clostridium difficile ATCC A1148 by CLSI dilution method; assay type: functional
Pseudomonas aeruginosa = assay: Antibacterial activity against Pseudomonas aeruginosa ATCC 27853 by CLSI dilution method; assay type: functional
Streptococcus pneumoniae [31] = assay: Antibacterial activity against Streptococcus pneumoniae ATCC 49619 by CLSI dilution method; assay type: functional
Enterococcus faecium = assay: Antibacterial activity against Enterococcus faecium A949 by CLSI dilution method; assay type: functional
Rattus norvegicus [32] = assay: fAUC (0 to infinity) in rat at 0.1 mg/kg, iv; assay type: ADME, organism-based; design: dose 0.1 mg/kg, route intravenous; settings: in vivo; method in brief: as §1
Staphylococcus aureus [33] = assay: Antibacterial activity against Staphylococcus aureus ATCC 25923 by CLSI dilution method in presence of 50% human serum; assay type: functional
Method in brief: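 MIC determined in the presence of 50% human serum.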

Question: For `Nc1cc(-c2nc3ccccc3[nH]2)n[nH]c1=O`, which IC50 [1] is on record?
Answer: > 25 µM

Question: And the MIC (Escherichia coli [2])?
Answer: 8 µg/mL (≈ 35.2 µM)

Question: What about the MIC (Escherichia coli [3]) of the same compound?
Answer: 16 µg/mL (≈ 70.4 µM)

Question: What about the MIC (Escherichia coli [4]) of the same compound?
Answer: > 16 µg/mL

Question: What about the IC50 (DNA ligase) of the same compound?
Answer: 2.5 µM

Question: And the Kd [5]?
Answer: 20 µM

Question: For `NC(=O)c1cc2cc(Br)c(C(F)(F)F)nc2nc1N`, which MIC (Staphylococcus aureus [6]) is on record?
Answer: 1 µg/mL (≈ 2.98 µM)

Question: And the half-life [7]?
Answer: 2.9 h

Question: And the fraction unbound [8]?
Answer: 0.046

Question: And the AUC(0-t) at 24 h [9]?
Answer: 1220 ng·h/mL

Question: What about the clearance [10] of the same compound?
Answer: 11 mL/min/kg

Question: What about the IC50 (Cytochrome P450 3A4) of the same compound?
Answer: > 50 µM

Question: And the MIC (Staphylococcus aureus [11])?
Answer: 1 µg/mL (≈ 2.98 µM)

Question: And the MIC (Klebsiella pneumoniae)?
Answer: > 32 µg/mL

Question: And the MIC (Enterococcus faecalis)?
Answer: 8 µg/mL (≈ 23.9 µM)

Question: What about the Vd [12] of the same compound?
Answer: 0.71 L/kg

Question: And the Activity (Staphylococcus aureus [13])?
Answer: Active

Question: What about the inhibition [14] of the same compound?
Answer: inactive

Question: And the Ratio IC50 [15]?
Answer: 2

Question: What about the IC50 [1] of the same compound?
Answer: 0.3 µM

Question: And the MIC (Escherichia coli [2])?
Answer: 0.063 µg/mL (≈ 0.188 µM)

Question: And the MIC (Moraxella catarrhalis)?
Answer: 8 µg/mL (≈ 23.9 µM)

Question: What about the Cmax [16] of the same compound?
Answer: 7050 ng/mL

Question: What about the bioavailability [17] of the same compound?
Answer: 80%

Question: What about the MIC (Streptococcus pneumoniae [18]) of the same compound?
Answer: 2 µg/mL (≈ 5.97 µM)

Question: What about the fAUC (Rattus norvegicus [19]) of the same compound?
Answer: 171 ng·h/mL

Question: And the half-life [20]?
Answer: 2.3 h

Question: What about the inhibition [21] of the same compound?
Answer: inactive

Question: And the MIC (Acinetobacter baumannii)?
Answer: > 32 µg/mL

Question: What about the AUC(0-t) at 24 h [22] of the same compound?
Answer: 84500 ng·h/mL

Question: And the AUC(0-inf) [23]?
Answer: 150 ng·h/mL

Question: What about the IC50 (Cytochrome P450 2D6) of the same compound?
Answer: > 50 µM

Question: And the MIC (Staphylococcus aureus [24])?
Answer: 0.5 µg/mL (≈ 1.49 µM)

Question: What about the hepatocyte CLint [25] of the same compound?
Answer: 1.8 µL/min/1e6 cells

Question: And the MIC (Staphylococcus aureus [26])?
Answer: 1 µg/mL (≈ 2.98 µM)

Question: And the microsomal CLint [27]?
Answer: 20 µL/min/mg

Question: What about the MIC (Escherichia coli [4]) of the same compound?
Answer: 2 µg/mL (≈ 5.97 µM)

Question: What about the MIC (Escherichia coli [28]) of the same compound?
Answer: > 32 µg/mL

Question: What about the MIC (Saccharomyces cerevisiae) of the same compound?
Answer: > 32 µg/mL

Question: What about the Cmax [29] of the same compound?
Answer: 410 ng/mL

Question: And the fraction unbound [30]?
Answer: 0.14

Question: And the MIC (Haemophilus influenzae)?
Answer: 0.125 µg/mL (≈ 0.373 µM)

Question: What about the IC50 (Cytochrome P450 2C9) of the same compound?
Answer: > 50 µM

Question: And the MIC (Clostridioides difficile)?
Answer: 8 µg/mL (≈ 23.9 µM)

Question: What about the MIC (Pseudomonas aeruginosa) of the same compound?
Answer: > 32 µg/mL

Question: What about the MIC (Streptococcus pneumoniae [31]) of the same compound?
Answer: 16 µg/mL (≈ 47.7 µM)

Question: What about the MIC (Enterococcus faecium) of the same compound?
Answer: > 32 µg/mL

Question: And the fAUC (Rattus norvegicus [32])?
Answer: 21 ng·h/mL

Question: What about the MIC (Staphylococcus aureus [33]) of the same compound?
Answer: 2 µg/mL

Reference: ChEMBL document CHEMBL2163244, “Structure-guided design, synthesis and biological evaluation of novel DNA ligase inhibitors with in vitro and in vivo anti-staphylococcal activity” (Bioorg Med Chem Lett, 2012)
